Assay outcomes (PubChem BioAssay)
An excerpt weighted towards active compounds, which were near 1.8% of everything screened.
ARNT-TACC3 inh: disruptors of human ARNT/TACC3 interaction; Q9Y6A5; AlphaScreen His-ARNT PAS-B/GST-TACC3 binding, luminescence; TACC3 fragment carries E629A point mutation; inhibition, % at 9.99 µM; hit rate 0.66% among 390,000; AID 623870;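 active = mean inhibition of replicates at least 50% and at least half of replicates each reaching 50%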
SIAE inh: human SIAE inhibition, primary screen; SIAE FP-Rh probe binding, fluorescence polarization; inhibition, % at 9.66 µM; hit rate 0.69% among 370,000; AID 1053197;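 active = inhibition above a cutoff: mean of compounds within the control limits plus 3 SD of those, cut at about 17% in these data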
Target sequence (Q9HAT2 whole entry, looked up): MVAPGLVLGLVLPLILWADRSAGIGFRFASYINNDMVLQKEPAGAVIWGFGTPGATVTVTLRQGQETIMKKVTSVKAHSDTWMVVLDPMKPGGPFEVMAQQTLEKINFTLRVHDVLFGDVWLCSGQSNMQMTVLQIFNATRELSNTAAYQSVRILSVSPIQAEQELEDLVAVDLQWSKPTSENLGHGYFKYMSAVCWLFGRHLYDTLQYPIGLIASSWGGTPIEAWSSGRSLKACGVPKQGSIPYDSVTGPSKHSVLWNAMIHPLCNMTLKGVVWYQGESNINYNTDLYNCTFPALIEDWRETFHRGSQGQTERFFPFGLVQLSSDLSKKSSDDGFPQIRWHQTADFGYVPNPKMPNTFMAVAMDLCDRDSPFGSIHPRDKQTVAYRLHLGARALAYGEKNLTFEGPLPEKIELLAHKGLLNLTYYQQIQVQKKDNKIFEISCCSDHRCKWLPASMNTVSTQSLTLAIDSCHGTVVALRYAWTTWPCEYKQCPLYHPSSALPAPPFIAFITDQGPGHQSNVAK
HTRA1 inh: HTRA1 (human) protease inhibition; Q92743; recombinant HTRA1, FP-rhodamine activity-based probe, fluorescence polarization; inhibition, % at 5.96 µM; hit rate 0.5% among 340,000; in the data active = inhibition above about 36%
TCR-CD3 inh: human TCR-CD3 binding inhibition; TAMRA-labeled TCR probe fluorescence, biochemical; inhibition, % at 9.4 µM; hit rate 0.37% among 360,000; in the data active = inhibition above about 19%;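 also: recombinant mutant TCR 2C K166C tagged with TAMRA read by polarization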
mABHD4 FP: inhibitors of mouse ABHD4. purified mABHD4, FP-Rh probe fluorescence polarization. inhibition, % at 8.92 µM. hit rate 0.54% among 370,000;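 active = inhibition exceeding the mean over every tested compound plus 3 SD, cut at about 30% in these data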
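Assay system: mABHD4 protein; medium: HEPES pH 7.0, NaCl, Pluronic buffer; dosing: 8.92 µM, single dose; schedule: 45 min + 60 min at 25 °C; signal: FP readout, ex 525 nm / em 598 nm; read-out: normalized percent inhibition of probe labeling; repeats: single replicate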
Of the large screens only hits and unclear results are named; the others gave an inactive call.

COc1cc(/C=C2\SC(=O)N(c3ccc(Cl)cc3)C2=O)cc([N+](=O)[O-])c1O	mABHD4 FP 37
CC(C)C#Cc1ccc2c(c1)O[C@H](CN(C)C(=O)c1ccccn1)[C@@H](C)CN([C@@H](C)CO)S2(=O)=O	none (no result: SIAE inh, HTRA1 inh, TCR-CD3 inh, mABHD4 FP)
CCOc1cc(/C=N/Nc2nn3cnnc3c3ccccc23)ccc1O	ARNT-TACC3 inh 57.0
Cc1nn(-c2ccccc2Cl)c(Cl)c1/C=N/Nc1cccc(C(=O)O)c1	none
O=C(CN(Cc1ccc(F)cc1)C(=O)CCC(=O)Nc1ccccn1)NCc1ccc(F)cc1	none
O=C(C1CCC1)N1CCC(O)(c2cccc(F)c2)CC1	none
CC1(C)CC(=O)C(C=Nc2ccccc2C(=O)O)=C(O)C1	none
S=C(NN=C(c1ccccc1)c1ccccn1)N(Cc1ccccn1)Cc1ccccn1	ARNT-TACC3 inh 66.3
CC(=O)N1[C@H](CO)[C@H]2c3ccccc3N(S(=O)(=O)c3ccc(F)cc3)C[C@H]21	none (no result: SIAE inh, HTRA1 inh, TCR-CD3 inh, mABHD4 FP)
C/C=C/c1ccc([C@@H]2[C@H](CO)N(Cc3ccccn3)[C@H]2CNC(C)=O)cc1	ARNT-TACC3 inh 37.2 (no result: SIAE inh, HTRA1 inh, TCR-CD3 inh, mABHD4 FP)
CC(C)NC(=O)N(C)C[C@@H]1OCCCC[C@H](C)Oc2ccc(NC(=O)Nc3ccc(F)cc3)cc2C(=O)N([C@H](C)CO)C[C@@H]1C	none (no result: SIAE inh, HTRA1 inh, TCR-CD3 inh, mABHD4 FP)
CC(C)NC(=O)N(C)C[C@H]1Oc2ncc(C#CCc3ccccc3)cc2C(=O)N([C@@H](C)CO)C[C@H]1C	none (no result: SIAE inh, HTRA1 inh, TCR-CD3 inh, mABHD4 FP)
CCOC(=O)c1c(NC(C)=O)sc2c(O)c(Br)cc(Br)c12	mABHD4 FP 36 (no result: ARNT-TACC3 inh)
CCCC#Cc1ccc2c(c1)O[C@H](CN(C)C(=O)c1ccccc1)[C@H](C)CN([C@@H](C)CO)S2(=O)=O	none (no result: SIAE inh, HTRA1 inh, TCR-CD3 inh, mABHD4 FP)
O=c1cc(O)n(C2CCCCCC2)c(=O)[nH]1	ARNT-TACC3 inh active
CCCNC(=O)[C@@H]1[C@@H](CO)[C@@H]2Cn3c(ccc(/C=C/c4ccccc4)c3=O)[C@H]1N2C(=O)c1ccccc1	none (no result: SIAE inh, HTRA1 inh, TCR-CD3 inh, mABHD4 FP)
CN(C)c1ccc(N2C(=O)CSC2=S)cc1	none
NC1=CC(=O)C(=O)c2ccccc21	ARNT-TACC3 inh 18.1
CN(C)C(=O)C[C@H]1C[C@@H]2c3cc(NS(C)(=O)=O)ccc3O[C@@H]2[C@@H](CO)O1	none (no result: SIAE inh, HTRA1 inh, TCR-CD3 inh, mABHD4 FP)
COc1ccccc1NC(=S)NN=C(C)c1ccccn1	ARNT-TACC3 inh 65
CCC(C)NC(=O)Nc1ccc(Br)cc1 (stereo unspecified)	none (no result: ARNT-TACC3 inh)
CC(=NNC(=S)N(Cc1ccccn1)Cc1ccccn1)c1cnccn1	ARNT-TACC3 inh 64.2
COc1cccc(C(=O)Nc2ccc3c(c2)C(=O)N(C)C[C@H](OC)[C@H](C)CN(C)[C@@H](C)CO3)c1	none (no result: SIAE inh, HTRA1 inh, TCR-CD3 inh, mABHD4 FP)
Cc1nnc(NC(=O)c2ccc(S(=O)(=O)N3CCCCC3C)cc2)o1 (stereo unspecified)	ARNT-TACC3 inh 51
C/C(=N\NC(=O)c1cccc(Br)c1)c1ccccn1	ARNT-TACC3 inh 45.0
COc1cccc(C2c3[nH]c4ccccc4c3CCN2Cc2ncc[nH]2)c1 (stereo unspecified)	ARNT-TACC3 inh 52.6
C[C@@H]1CN([C@@H](C)CO)C(=O)c2cc(NS(C)(=O)=O)ccc2O[C@H]1CN(C)S(=O)(=O)c1ccc(F)cc1	none (no result: SIAE inh, HTRA1 inh, TCR-CD3 inh, mABHD4 FP)
O=C(Nc1cccc(Cl)c1)Nc1cc(S(=O)(=O)N2CCCCC2)ccc1Cl	TCR-CD3 inh 84.8
Cn1nnnc1Sc1ncnc2scc(-c3ccc4c(c3)OCO4)c12	ARNT-TACC3 inh 47.4
CC(C)NC(=O)Nc1ccc2c(c1)CC(=O)N([C@@H](C)CO)C[C@@H](C)[C@H](CN(C)C(=O)Nc1ccc(C(F)(F)F)cc1)O2	none (no result: SIAE inh, HTRA1 inh, TCR-CD3 inh, mABHD4 FP)
C/C(=N/NC(=O)c1ccc(C(C)(C)C)cc1)c1ccccn1	ARNT-TACC3 inh 65.3
COc1ccc(C2Nc3ccccc3NC3=C2C(=O)CC(C)(C)C3)cc1O (stereo unspecified)	ARNT-TACC3 inh 46.7
COc1ccc(C(=O)N/N=C(\C)c2ccccn2)cc1OC	ARNT-TACC3 inh 67.0
O=C(CCCC(=O)N/N=C\c1ccccn1)N/N=C\c1ccccn1	none
O=C(N/N=C/c1cc(Br)ccc1O)C(=O)Nc1ccccc1OC(F)(F)C(F)F	HTRA1 inh 46
S=C(NN=Cc1ccccn1)N(Cc1ccccn1)Cc1ccccn1	ARNT-TACC3 inh 58.7
CC1OC(OC2C(Oc3c(-c4ccc(O)cc4)oc4cc(O)cc(O)c4c3=O)OC(COC3O[C@@H](C)[C@H](O)[C@@H](O)C3O)C(O)C2O)C(O)C(O)C1O (stereo partly specified)	none
O=C(/C(=C(\[O-])c1ccccc1)[n+]1ccc2ccccc2c1)c1ccccc1	ARNT-TACC3 inh 50
CC(C)NC(=O)Nc1cccc2c1O[C@H](CN(C)Cc1ccc(Oc3ccccc3)cc1)[C@@H](C)CN([C@@H](C)CO)C2=O	ARNT-TACC3 inh active (no result: SIAE inh, HTRA1 inh, TCR-CD3 inh, mABHD4 FP)
COc1ccc(CCNC(=O)CSc2ccccc2)cc1OC	none
C/C(=N\NC(=O)c1ccccc1Cl)c1ccccn1	ARNT-TACC3 inh 67.0
CC(=NNC(=S)Nc1ccc(C)cc1)c1ccccn1	ARNT-TACC3 inh 62
COc1ccc(C(=O)N/N=C/c2c(C)[nH]c(=O)[nH]c2=O)cc1	ARNT-TACC3 inh 38
O=C1NCC2=C1C(c1ccc(Br)cc1)Nc1ccccc1N2 (stereo unspecified)	ARNT-TACC3 inh active
Cc1ccsc1/C=N/Nc1ncnc2nc[nH]c12	ARNT-TACC3 inh 58
CC(=O)C1C(c2cn(-c3ccccc3)nc2-c2cccs2)NC(=O)NC1(O)C(F)(F)F (stereo unspecified)	ARNT-TACC3 inh 47.0 (no result: SIAE inh, TCR-CD3 inh, mABHD4 FP)
O=C(Nc1nnc(C2CC2)o1)c1ccc(S(=O)(=O)N2CCCc3ccccc32)cc1	ARNT-TACC3 inh 48
COC(=O)C[C@@H]1CC[C@H]2[C@@H](COC[C@@H](O)CN2C(=O)Nc2ccccc2OC)O1	none (no result: SIAE inh, HTRA1 inh, TCR-CD3 inh, mABHD4 FP)
CCn1ccnc1CNCc1ccc(OCC(O)CN(C)Cc2ccccc2)cc1 (stereo unspecified)	ARNT-TACC3 inh 46.8
CCS(=O)(=O)NCC[C@@H]1CC[C@H](NS(=O)(=O)c2cccc(Cl)c2)[C@H](CO)O1	none (no result: SIAE inh, HTRA1 inh, TCR-CD3 inh, mABHD4 FP)
COc1ccc(S(=O)(=O)Nc2ccc(O)c3ccccc23)cc1	mABHD4 FP 36.9
Nc1ccccc1Sc1nc2ccccc2[nH]1	SIAE inh 18.2
COCC(=O)Nc1ccc2c(c1)C(=O)N(C)C[C@@H](OC)[C@@H](C)CN(C(=O)c1ccccc1F)[C@@H](C)CO2	none (no result: SIAE inh, HTRA1 inh, TCR-CD3 inh, mABHD4 FP)
O=S(=O)(c1ccc(NC(=S)NN=Cc2ccccc2O)cc1)N1CCCCC1	ARNT-TACC3 inh 45.6
O=C(CN1C(=O)CSC1=O)N1CCc2ccccc2C1	ARNT-TACC3 inh 30
NNC(=O)c1cc2c(s1)CCCCCC2	none
CN1CCN(S(=O)(=O)c2ccc(NC(=O)Nc3cccc(Cl)c3)cc2)CC1	none
O=C(CSc1ccc(-c2ccco2)nn1)NCc1ccccc1	none (no result: ARNT-TACC3 inh)
O=C(O)CC1S/C(=N/N=C/C=C/c2ccccc2[N+](=O)[O-])NC1=O (stereo unspecified)	ARNT-TACC3 inh 34
S=c1c2c(nc3nc[nH]n13)CCC2	ARNT-TACC3 inh 35
COc1ccc(S(=O)(=O)N[C@@H]2CC[C@H](CC(=O)N3CCN(c4ccccc4)CC3)O[C@H]2CO)cc1	none (no result: SIAE inh, HTRA1 inh, TCR-CD3 inh, mABHD4 FP)
O=C(C[C@@H]1CC[C@@H](NC(=O)Nc2ccc3c(c2)OCO3)[C@@H](CO)O1)NCc1ccc(F)cc1	none (no result: SIAE inh, HTRA1 inh, TCR-CD3 inh, mABHD4 FP)
COc1cc2[nH]c(=S)nc(NCCC(C)C)c2cc1OC	ARNT-TACC3 inh 64
C[C@H](NC(=O)OC(C)(C)C)C(=O)N/N=C/c1cccc2nccnc12	ARNT-TACC3 inh 27
O=C1C(C2=C(O)c3ccccc3C2=O)=Nc2ccccc21	mABHD4 FP 40.4
